In brackets after ≈: the same amount, converted by molar mass. Activity calls are given as the source filed them. No cut-off for these calls is given here.
Columns and labels:
[1] = test system: Pseudomonas aeruginosa; assay: Antimicrobial activity against oprD-deficient Pseudomonas aeruginosa PAO1 in hollow fiber system based pharmacokinetic-pharmacodynamic model assessed as reduction in bacterial count at 1 g administered at 4 hrs infusion regimen by time-kill assay; type: functional
Summary of the method: (§1)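 Hollow-fiber PK/PD model at 35°C, humidified. 15 ml late-log Mueller-Hinton II culture (circa 1 × 10^8 CFU/ml) per cartridge. Drug injected into the central reservoir by 0.5–4 h infusion every 6 or 8 h, run for 10 days. Samples taken at 0, 0.17, 1, 2, 3, 4, 6, 8 and 10 days, centrifuged and resuspended in saline to limit carryover. Counted on drug-free Mueller-Hinton II agar after 24 h at 35°C. Cell kill taken from counts at 24 h of exposure.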

[2] = test system: Pseudomonas aeruginosa; assay: Antimicrobial activity against oprD-deficient Pseudomonas aeruginosa PAO1 by broth macrodilution method; type: functional
[3] = test system: Pseudomonas aeruginosa; assay: Antimicrobial activity against Pseudomonas aeruginosa PAO1 expressing derepressed chromosomal AmpC mutant by broth macrodilution method; type: functional
[4] = test system: Pseudomonas aeruginosa; assay: Antimicrobial activity against wild type Pseudomonas aeruginosa PAO1 by broth macrodilution method; type: functional
[5] = test system: Pseudomonas aeruginosa; assay: Antimicrobial activity against oprD-deficient Pseudomonas aeruginosa PAO1 in hollow fiber system based pharmacokinetic-pharmacodynamic model assessed as reduction in bacterial count at 1 g administered at 4 hrs infusion regimen every 8 hrs by time-kill assay; type: functional, organism-based; summary of the method: as §1
[6] = test system: Pseudomonas aeruginosa; assay: Antimicrobial activity against wild type Pseudomonas aeruginosa PAO1 in hollow fiber system based pharmacokinetic-pharmacodynamic model assessed as reduction in bacterial count at 1 g administered at 4 hrs infusion regimen every 8 hrs by time-kill assay; type: functional; summary of the method: as §1
[7] = test system: Pseudomonas aeruginosa; assay: Antimicrobial activity against wild type Pseudomonas aeruginosa PAO1 in hollow fiber system based pharmacokinetic-pharmacodynamic model assessed as reduction in bacterial count at 500 mg administered at 4 hrs infusion regimen every 8 hrs by time-kill assay; type: functional; summary of the method: as §1
[8] = test system: Pseudomonas aeruginosa; assay: Antimicrobial activity against wild type Pseudomonas aeruginosa PAO1 in hollow fiber system based pharmacokinetic-pharmacodynamic model assessed as reduction in bacterial count at 500 mg administered at 1 hr infusion regimen every 8 hrs by time-kill assay; type: functional; summary of the method: as §1
[9] = test system: Pseudomonas aeruginosa; assay: Antimicrobial activity against oprD-deficient Pseudomonas aeruginosa PAO1 in hollow fiber system based pharmacokinetic-pharmacodynamic model assessed as reduction in bacterial count at 1 g administered at 1 hr infusion regimen every 8 hrs by time-kill assay; type: functional; summary of the method: as §1
[10] = test system: Pseudomonas aeruginosa; assay: Antimicrobial activity against oprD-deficient Pseudomonas aeruginosa PAO1 in hollow fiber system based pharmacokinetic-pharmacodynamic model assessed as reduction in bacterial count at 500 mg administered at 1 hr infusion regimen every 8 hrs by time-kill assay; type: functional; summary of the method: as §1

SMILES | log10CFU/ml [1] | MIC [2] [µg/mL] | MIC [3] [µg/mL] | MIC [4] [µg/mL] | Activity [5] | log10CFU/ml [6] | log10CFU/ml [7] | log10CFU/ml [8] | log10CFU/ml [9] | log10CFU/ml [10]
C[C@@H](O)[C@H]1C(=O)N2C(C(=O)O)=C(S[C@@H]3CN[C@H](CNS(N)(=O)=O)C3)[C@H](C)[C@H]12 [DORIPENEM] | 4.24 | 2 (≈ 4.76 µM) | 2 (≈ 4.76 µM) | 1 (≈ 2.38 µM) | Active | 5.4 | 4.07 | 3.71 | 3.47 | 3.12
C[C@@H](O)[C@H]1C(=O)N2C(C(=O)O)=C(SCCNC=N)C[C@H]12 [IMIPENEM ANHYDROUS] | – | 16 (≈ 53.4 µM) | 2 (≈ 6.68 µM) | 2 (≈ 6.68 µM) | – | – | – | – | – | –

From ChEMBL document CHEMBL1255474, “Impact of different carbapenems and regimens of administration on resistance emergence for three isogenic Pseudomonas aeruginosa strains with differing mechanisms of resistance” (2010)
